Reference: paper PMC4809803 (Oncogene, 2015)

Assays:
[1] = system: HCD-57 cells expressing FLT3-D835H; assay: XTT cell viability assay, transformed HCD-57; assay type: cell-based, murine; settings: 48 hours
parent HCD-57 cells [2] = assay: Apoptosis assay, annexin V and propidium iodide; assay type: cell-based, murine; settings: 100 and 500 nM, 24 hours, cultured with EPO
[3] = system: FLT3-ITD-transformed HCD-57 cells; assay: Apoptosis assay, annexin V and propidium iodide; assay type: cell-based, murine; settings: 100 and 500 nM, 24 hours
[4] = system: FLT3 signaling in FLT3-ITD-transformed HCD-57 cells; assay: Cell signaling western blot; assay type: cell-based, murine; settings: 3 hours
In short: (§1)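 EPO-independent retrovirally transformed HCD-57 cells were treated with the indicated inhibitor concentrations for 3 h. They were lysed in whole-cell buffer (25 mM β-glycerophosphate pH 7.3, EDTA/EGTA, 1% Triton X-100, 0.1 M NaCl, 1 mM vanadate, protease inhibitors) and cleared at 13 000×g. Equal total protein was run on SDS gels and immunoblotted for pFLT3 (pY591), pERK1/2 (pT202/pY204), pAKT (pS473), total FLT3/ERK/AKT and GAPDH.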

[5] = system: FLT3-D835Y-transformed HCD-57 cells; assay: Cell cycle analysis, propidium iodide; assay type: cell-based, murine; settings: 100 and 500 nM, 24 hours
[6] = system: HCD-57 cells transformed with JAK2V617F; settings: XTT, 48 hours
[7] = system: HCD-57 cells expressing FLT3-ITD; assay: XTT cell viability assay, transformed HCD-57; assay type: cell-based, murine; settings: 48 hours
[8] = system: FLT3 signaling in FLT3-D835Y-transformed HCD-57 cells; assay: Cell signaling western blot; assay type: cell-based, murine; settings: 3 hours
In short: as §1

[9] = system: FLT3-D835Y-transformed HCD-57 cells; assay: Apoptosis assay, annexin V and propidium iodide; assay type: cell-based, murine; settings: 100 and 500 nM, 24 hours
[10] = system: HCD-57 cells expressing FLT3-D835Y; assay: XTT cell viability assay, transformed HCD-57; assay type: cell-based, murine; settings: 48 hours
parent HCD-57 cells [11] = assay: XTT cell viability assay, parent HCD-57; assay type: cell-based, murine; settings: 48 hours, with EPO
[12] = system: FLT3-ITD-transformed HCD-57 cells; assay: Cell cycle analysis, propidium iodide; assay type: cell-based, murine; settings: 100 and 500 nM, 24 hours

CNC(=O)c1cc(Oc2ccc(NC(=O)Nc3ccc(Cl)c(C(F)(F)F)c3)cc2)ccn1 [sorafenib]
effect on cell growth/viability [1]: far less active | apoptosis (parent HCD-57 cells [2]): neither JI6 nor sorafenib displayed significant effects | percentage of apoptotic and necrotic cells [3]: potent to induce apoptosis and necrosis | phosphorylation of FLT3, ERK and Akt [4]: strong inhibitory effect | cell cycle distribution (G1, S+G2) [5]: exhibited such an effect only on the FLT3-ITD cells | effect on cell viability [6]: far less active | effect on cell growth/viability [7]: strongly inhibited | phosphorylation of FLT3, ERK and Akt [8]: much less effective | percentage of apoptotic and necrotic cells [9]: no effect | effect on cell growth/viability [10]: far less active | effect on cell viability (parent HCD-57 cells [11]): far less active | cell cycle distribution (G1, S+G2) [12]: exhibited such an effect only on the FLT3-ITD cells
